ChEMBL document CHEMBL1157828, “Design, synthesis and pharmacological evaluation of novel naphthalenic derivatives as selective MT(1) melatoninergic ligands” (Bioorg Med Chem, 2010)

Species: Homo sapiens
Experiment: Selectivity ratio of Ki for human MT2 receptor to Ki for human MT1 receptor

Row | Ratio Ki | Structure (SMILES)
1 | 5 | CC(=O)NCCc1cccc2ccc(OCCCCOc3ccc4cccc(CC(=O)O)c4c3)cc12
2 | 10 | CC(=O)NCCc1cccc2ccc(OCCCCOc3ccc4cccc(CCNC(=O)C5CC5)c4c3)cc12
3 | 8 | COC(=O)c1ccc(-c2ccc(OCCCCOc3ccc4cccc(CCNC(C)=O)c4c3)cc2)cc1
4 | 35 | O=C(NCCCc1ccc2nc(CCCCc3ccccc3)oc2c1)C1CC1
5 | 11 | C=CCC(=O)NCCc1cccc2ccc(OCCCCOc3ccc4cccc(CCNC(C)=O)c4c3)cc12
6 | 12 | C=CCC(=O)NCCc1cccc2ccc(OCCCCOc3ccc4cccc(CCNC(=O)CC=C)c4c3)cc12
7 | 26 | COC(=O)Cc1cccc2ccc(OCCCCOc3ccc4cccc(CCNC(C)=O)c4c3)cc12
8 | 26 | CC(=O)NCCc1cccc2ccc(OCCCCOc3ccc4c(c3)C(CCNC(C)=O)CCC4)cc12 (centres undefined)
9 | 13 | O=C(NCCc1cccc2ccc(OCCCCOc3ccc4cccc(CCNC(=O)C5CC5)c4c3)cc12)C1CC1
10 | 70 | CC(=O)NCCc1cccc2ccc(-c3ccc4cccc(CCNC(C)=O)c4c3)cc12
11 | 72 | CC(=O)NCCc1cccc2ccc(OCCCCOc3ccc(-c4ccc(CO)cc4)cc3)cc12
12 | 10 | CC(=O)NCCc1cccc2ccc(OCCCCOc3ccc4occ(CCNC(C)=O)c4c3)cc12
13 | 5 | CC(=O)NCCc1cccc2ccc(OCCCCOc3ccc4scc(CCNC(C)=O)c4c3)cc12
14 | 39 | CC(=O)NCCc1cccc2ccc(OCCCCOc3ccc4cc(C(C)C(=O)O)ccc4c3)cc12 (centres undefined)
15 | 21 | CC(=O)NCCc1cccc2ccc(OCCCCOc3ccc4[nH]cc(CCNC(C)=O)c4c3)cc12
16 | 93 | CC(=O)NCCc1cccc2ccc(OCCCCOc3ccc(-c4ccc(C(=O)O)cc4)cc3)cc12
17 | 18 | CC(=O)NCCc1cccc2ccc(OCCCCOc3ccc4cccc(CCNC(=O)c5ccco5)c4c3)cc12
18 | 120 | CC(=O)NCCc1cccc2ccc(OCCCCOc3ccc4cccc(CCNC(C)=O)c4c3)cc12
19 | 11 | COC(=O)C(C)c1ccc2cc(OCCCCOc3ccc4cccc(CCNC(C)=O)c4c3)ccc2c1 (centres undefined)

The compounds below were run against T1, Melatonin receptor type 1A (Homo sapiens, UniProt P48039) (assay: Displacement of 2-[125I]iodomelatonin from human MT1 receptor expressed in CHO cells).
Assay type: cell-based
Method in brief: (§1)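 Membranes from CHO cells stably expressing human MT1 or MT2, grown in DMEM with 10% fetal calf serum, homogenized in Tris/EDTA and pelleted at 95,000g. Incubated with 20 pM 2-[125I]-iodomelatonin and test drug in 50 mM Tris/HCl pH 7.4, 5 mM MgCl2, 120 min at 37 °C. Stopped by filtration onto PEI-soaked GF/B filters. Ki = IC50/(1+[L]/KD) from seven-concentration curves.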

T1 sequence (P48039 whole entry): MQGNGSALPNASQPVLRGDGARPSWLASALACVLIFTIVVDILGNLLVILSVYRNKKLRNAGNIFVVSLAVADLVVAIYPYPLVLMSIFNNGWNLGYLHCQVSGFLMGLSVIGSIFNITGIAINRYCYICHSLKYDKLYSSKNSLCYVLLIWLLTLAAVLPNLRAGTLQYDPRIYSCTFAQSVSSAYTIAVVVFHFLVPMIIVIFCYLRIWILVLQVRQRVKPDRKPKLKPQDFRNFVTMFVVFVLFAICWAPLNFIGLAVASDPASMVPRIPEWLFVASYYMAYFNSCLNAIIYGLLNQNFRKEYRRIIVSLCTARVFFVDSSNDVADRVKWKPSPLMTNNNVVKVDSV

Row | Ki | Structure (SMILES)
20 | 9.1 nM | CC(=O)NCCc1cccc2ccc(OCCCCOc3ccc4cccc(CC(=O)O)c4c3)cc12
21 | 1.07 nM | CC(=O)NCCc1cccc2ccc(OCCCCOc3ccc4cccc(CCNC(=O)C5CC5)c4c3)cc12
22 | 2.37 nM | COC(=O)c1ccc(-c2ccc(OCCCCOc3ccc4cccc(CCNC(C)=O)c4c3)cc2)cc1
23 | 0.79 nM | C=CCC(=O)NCCc1cccc2ccc(OCCCCOc3ccc4cccc(CCNC(C)=O)c4c3)cc12
24 | 0.92 nM | C=CCC(=O)NCCc1cccc2ccc(OCCCCOc3ccc4cccc(CCNC(=O)CC=C)c4c3)cc12
25 | 0.07 nM | COC(=O)Cc1cccc2ccc(OCCCCOc3ccc4cccc(CCNC(C)=O)c4c3)cc12
26 | 0.26 nM | CC(=O)NCCc1cccc2ccc(OCCCCOc3ccc4c(c3)C(CCNC(C)=O)CCC4)cc12 (centres undefined)
27 | 1.01 nM | O=C(NCCc1cccc2ccc(OCCCCOc3ccc4cccc(CCNC(=O)C5CC5)c4c3)cc12)C1CC1
28 | 0.09 nM | CC(=O)NCCc1cccc2ccc(OCCCCOc3ccc(-c4ccc(CO)cc4)cc3)cc12
29 | 1.38 nM | CC(=O)NCCc1cccc2ccc(OCCCCOc3ccc4occ(CCNC(C)=O)c4c3)cc12
30 | 3.47 nM | CC(=O)NCCc1cccc2ccc(OCCCCOc3ccc4scc(CCNC(C)=O)c4c3)cc12
31 | 1.51 nM | CC(=O)NCCc1cccc2ccc(OCCCCOc3ccc4cc(C(C)C(=O)O)ccc4c3)cc12 (centres undefined)
32 | 4.04 nM | CC(=O)NCCc1cccc2ccc(OCCCCOc3ccc4[nH]cc(CCNC(C)=O)c4c3)cc12
33 | 0.55 nM | CC(=O)NCCc1cccc2ccc(OCCCCOc3ccc(-c4ccc(C(=O)O)cc4)cc3)cc12
34 | 0.64 nM | CC(=O)NCCc1cccc2ccc(OCCCCOc3ccc4cccc(CCNC(=O)c5ccco5)c4c3)cc12
35 | 0.37 nM | COC(=O)C(C)c1ccc2cc(OCCCCOc3ccc4cccc(CCNC(C)=O)c4c3)ccc2c1 (centres undefined)

Each compound was assayed against T2, Melatonin receptor type 1B (Homo sapiens, UniProt P49286) (assay: Agonist activity at human MT2 receptor expressed in CHO cells by [35S]GTPgamma binding assay).
T2 sequence (P49286 whole entry): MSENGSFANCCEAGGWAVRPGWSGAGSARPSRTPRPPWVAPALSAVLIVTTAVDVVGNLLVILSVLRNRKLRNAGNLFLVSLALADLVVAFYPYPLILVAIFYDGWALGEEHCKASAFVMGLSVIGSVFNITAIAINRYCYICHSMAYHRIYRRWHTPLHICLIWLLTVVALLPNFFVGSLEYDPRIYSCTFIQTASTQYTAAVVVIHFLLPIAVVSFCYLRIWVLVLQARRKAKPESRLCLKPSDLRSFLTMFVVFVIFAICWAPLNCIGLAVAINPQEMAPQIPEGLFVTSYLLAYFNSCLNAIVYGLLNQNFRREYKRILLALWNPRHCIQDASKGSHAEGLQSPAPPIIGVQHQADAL
Assay type: functional, cell-based

Row | EC50 | Structure (SMILES)
36 | 40.2 nM | C=CCC(=O)NCCc1cccc2ccc(OCCCCOc3ccc4cccc(CCNC(=O)CC=C)c4c3)cc12
37 | 134 nM | O=C(NCCc1cccc2ccc(OCCCCOc3ccc4cccc(CCNC(=O)C5CC5)c4c3)cc12)C1CC1
38 | 26 nM | CC(=O)NCCc1cccc2ccc(OCCCCOc3ccc(-c4ccc(CO)cc4)cc3)cc12
39 | 20.6 nM | CC(=O)NCCc1cccc2ccc(OCCCCOc3ccc4scc(CCNC(C)=O)c4c3)cc12
40 | 161 nM | CC(=O)NCCc1cccc2ccc(OCCCCOc3ccc4cc(C(C)C(=O)O)ccc4c3)cc12 (centres undefined)
41 | 405 nM | CC(=O)NCCc1cccc2ccc(OCCCCOc3ccc4cccc(CCNC(C)=O)c4c3)cc12
42 | 88 nM | COC(=O)C(C)c1ccc2cc(OCCCCOc3ccc4cccc(CCNC(C)=O)c4c3)ccc2c1 (centres undefined)

Each compound was assayed against T2, Melatonin receptor type 1B (assay: Displacement of 2-[125I]iodomelatonin from human MT2 receptor expressed in CHO cells).
Assay type: cell-based
Method in brief: as §1

Row | Ki | Structure (SMILES)
43 | 45.8 nM | CC(=O)NCCc1cccc2ccc(OCCCCOc3ccc4cccc(CC(=O)O)c4c3)cc12
44 | 11.1 nM | CC(=O)NCCc1cccc2ccc(OCCCCOc3ccc4cccc(CCNC(=O)C5CC5)c4c3)cc12
45 | 19.1 nM | COC(=O)c1ccc(-c2ccc(OCCCCOc3ccc4cccc(CCNC(C)=O)c4c3)cc2)cc1
46 | 8.45 nM | C=CCC(=O)NCCc1cccc2ccc(OCCCCOc3ccc4cccc(CCNC(C)=O)c4c3)cc12
47 | 10.9 nM | C=CCC(=O)NCCc1cccc2ccc(OCCCCOc3ccc4cccc(CCNC(=O)CC=C)c4c3)cc12
48 | 1.84 nM | COC(=O)Cc1cccc2ccc(OCCCCOc3ccc4cccc(CCNC(C)=O)c4c3)cc12
49 | 6.79 nM | CC(=O)NCCc1cccc2ccc(OCCCCOc3ccc4c(c3)C(CCNC(C)=O)CCC4)cc12 (centres undefined)
50 | 13.6 nM | O=C(NCCc1cccc2ccc(OCCCCOc3ccc4cccc(CCNC(=O)C5CC5)c4c3)cc12)C1CC1
51 | 6.53 nM | CC(=O)NCCc1cccc2ccc(OCCCCOc3ccc(-c4ccc(CO)cc4)cc3)cc12
52 | 13.9 nM | CC(=O)NCCc1cccc2ccc(OCCCCOc3ccc4occ(CCNC(C)=O)c4c3)cc12
53 | 16.9 nM | CC(=O)NCCc1cccc2ccc(OCCCCOc3ccc4scc(CCNC(C)=O)c4c3)cc12
54 | 59.1 nM | CC(=O)NCCc1cccc2ccc(OCCCCOc3ccc4cc(C(C)C(=O)O)ccc4c3)cc12 (centres undefined)
55 | 84.3 nM | CC(=O)NCCc1cccc2ccc(OCCCCOc3ccc4[nH]cc(CCNC(C)=O)c4c3)cc12
56 | 51.3 nM | CC(=O)NCCc1cccc2ccc(OCCCCOc3ccc(-c4ccc(C(=O)O)cc4)cc3)cc12
57 | 11.8 nM | CC(=O)NCCc1cccc2ccc(OCCCCOc3ccc4cccc(CCNC(=O)c5ccco5)c4c3)cc12
58 | 4.22 nM | COC(=O)C(C)c1ccc2cc(OCCCCOc3ccc4cccc(CCNC(C)=O)c4c3)ccc2c1 (centres undefined)

These compounds were tested against T1, Melatonin receptor type 1A (assay: Agonist activity at human MT1 receptor expressed in CHO cells by [35S]GTPgamma binding assay).
Assay type: functional, cell-based

Row | EC50 | Structure (SMILES)
59 | 3.14 nM | CC(=O)NCCc1cccc2ccc(OCCCCOc3ccc4cccc(CC(=O)O)c4c3)cc12
60 | 9.1 nM | CC(=O)NCCc1cccc2ccc(OCCCCOc3ccc4cccc(CCNC(=O)C5CC5)c4c3)cc12
61 | 46.2 nM | COC(=O)c1ccc(-c2ccc(OCCCCOc3ccc4cccc(CCNC(C)=O)c4c3)cc2)cc1
62 | 12 nM | C=CCC(=O)NCCc1cccc2ccc(OCCCCOc3ccc4cccc(CCNC(C)=O)c4c3)cc12
63 | 16.1 nM | C=CCC(=O)NCCc1cccc2ccc(OCCCCOc3ccc4cccc(CCNC(=O)CC=C)c4c3)cc12
64 | 2.89 nM | COC(=O)Cc1cccc2ccc(OCCCCOc3ccc4cccc(CCNC(C)=O)c4c3)cc12
65 | 7.75 nM | CC(=O)NCCc1cccc2ccc(OCCCCOc3ccc4c(c3)C(CCNC(C)=O)CCC4)cc12 (centres undefined)
66 | 2.37 nM | CC(=O)NCCc1cccc2ccc(OCCCCOc3ccc(-c4ccc(CO)cc4)cc3)cc12
67 | 2.49 nM | CC(=O)NCCc1cccc2ccc(OCCCCOc3ccc4occ(CCNC(C)=O)c4c3)cc12
68 | 1.94 nM | CC(=O)NCCc1cccc2ccc(OCCCCOc3ccc4scc(CCNC(C)=O)c4c3)cc12
69 | 22 nM | CC(=O)NCCc1cccc2ccc(OCCCCOc3ccc4cc(C(C)C(=O)O)ccc4c3)cc12 (centres undefined)
70 | 2.38 nM | CC(=O)NCCc1cccc2ccc(OCCCCOc3ccc4[nH]cc(CCNC(C)=O)c4c3)cc12
71 | 26.1 nM | CC(=O)NCCc1cccc2ccc(OCCCCOc3ccc(-c4ccc(C(=O)O)cc4)cc3)cc12
72 | 11.2 nM | CC(=O)NCCc1cccc2ccc(OCCCCOc3ccc4cccc(CCNC(=O)c5ccco5)c4c3)cc12
73 | 73 nM | CC(=O)NCCc1cccc2ccc(OCCCCOc3ccc4cccc(CCNC(C)=O)c4c3)cc12
74 | 21.7 nM | COC(=O)C(C)c1ccc2cc(OCCCCOc3ccc4cccc(CCNC(C)=O)c4c3)ccc2c1 (centres undefined)
